Measured values published in ChEMBL document CHEMBL2021903, “3-Deoxy-3,4-dehydro analogs of XM462. Preparation and activity on sphingolipid metabolism and cell fate” (Bioorg Med Chem, 2012).
Active and inactive are the calls of the source. The rule behind the calls is not given here.

What was measured:
[1] = biological target: T1, Acid ceramidase (Homo sapiens, UniProt Q13510); test: Inhibition of aCDase in Moh.pAS AcCer10X cells using RBM14C12 as substrate after 1 hr by HPLC-FD analysis; format: cell-based
T1 sequence (Q13510 whole entry): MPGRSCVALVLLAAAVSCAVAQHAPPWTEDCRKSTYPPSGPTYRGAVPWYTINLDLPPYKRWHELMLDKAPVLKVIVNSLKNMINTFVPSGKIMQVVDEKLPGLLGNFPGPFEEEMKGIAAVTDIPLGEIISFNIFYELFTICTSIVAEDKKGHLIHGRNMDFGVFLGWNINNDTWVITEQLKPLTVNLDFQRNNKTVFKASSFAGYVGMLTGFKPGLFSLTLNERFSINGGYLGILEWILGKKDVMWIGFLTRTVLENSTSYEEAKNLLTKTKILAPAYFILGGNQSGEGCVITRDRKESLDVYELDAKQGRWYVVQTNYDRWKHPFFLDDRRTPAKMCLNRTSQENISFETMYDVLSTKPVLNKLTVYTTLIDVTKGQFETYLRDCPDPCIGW

[2] = biological target: T1, Acid ceramidase; test: Inhibition of aCDase using RBM14C12 as substrate after 1 hr by HPLC-FD analysis
[3] = biological target: Neutral ceramidase (Homo sapiens) (UniProt Q9NR71); test: Inhibition of nCDase using CerC12NBD as substrate after 1 hr by HPLC-FD analysis
Sequence of Neutral ceramidase (Homo sapiens) (Q9NR71 whole entry): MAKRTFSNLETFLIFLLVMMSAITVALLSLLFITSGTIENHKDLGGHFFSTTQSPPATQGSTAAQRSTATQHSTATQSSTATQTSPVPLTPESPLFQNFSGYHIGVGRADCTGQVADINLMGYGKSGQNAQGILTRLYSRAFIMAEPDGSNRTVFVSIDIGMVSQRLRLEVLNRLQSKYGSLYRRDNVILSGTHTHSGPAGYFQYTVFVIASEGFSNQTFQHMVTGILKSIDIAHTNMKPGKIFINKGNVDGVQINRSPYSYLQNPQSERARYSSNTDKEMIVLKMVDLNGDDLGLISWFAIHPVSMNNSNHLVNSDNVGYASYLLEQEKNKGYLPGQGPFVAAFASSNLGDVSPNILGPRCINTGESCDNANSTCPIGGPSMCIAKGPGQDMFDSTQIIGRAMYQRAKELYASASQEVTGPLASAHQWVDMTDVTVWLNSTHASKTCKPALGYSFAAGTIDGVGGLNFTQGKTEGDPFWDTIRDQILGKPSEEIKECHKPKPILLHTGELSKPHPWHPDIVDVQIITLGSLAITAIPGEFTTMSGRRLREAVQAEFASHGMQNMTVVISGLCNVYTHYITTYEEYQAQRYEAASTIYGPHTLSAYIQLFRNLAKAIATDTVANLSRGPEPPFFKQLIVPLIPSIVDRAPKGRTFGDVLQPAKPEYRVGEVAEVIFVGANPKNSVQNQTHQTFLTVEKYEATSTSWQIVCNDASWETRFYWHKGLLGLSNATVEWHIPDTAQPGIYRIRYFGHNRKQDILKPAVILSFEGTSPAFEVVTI
In short: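 Moh. pAS cells transfected to overexpress neutral ceramidase. Lysates (sonicated in 1 mM Tris–HCl, 0.1 mM EDTA, pH 7.5) incubated 1 h, 37 °C, with 5 µM CerC12NBD in 25 mM Tris–HCl pH 7.5, 1% sodium cholate, ±50 µM compound. Intact cells treated 4 h with 50 µM compound before lysis and assay. Read-out HPLC-fluorescence.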

[4] = biological target: T2, Sphingomyelin phosphodiesterase (Homo sapiens) (UniProt P17405); test: Inhibition of human aSMase using 6-hexadecanoylamino-4-methylumbelliferylphosphorylcholine as substrate at 100 uM preincubated for 30 mins prior substrate addition measured after 2 hrs by spectrophotometry
T2 sequence (whole entry): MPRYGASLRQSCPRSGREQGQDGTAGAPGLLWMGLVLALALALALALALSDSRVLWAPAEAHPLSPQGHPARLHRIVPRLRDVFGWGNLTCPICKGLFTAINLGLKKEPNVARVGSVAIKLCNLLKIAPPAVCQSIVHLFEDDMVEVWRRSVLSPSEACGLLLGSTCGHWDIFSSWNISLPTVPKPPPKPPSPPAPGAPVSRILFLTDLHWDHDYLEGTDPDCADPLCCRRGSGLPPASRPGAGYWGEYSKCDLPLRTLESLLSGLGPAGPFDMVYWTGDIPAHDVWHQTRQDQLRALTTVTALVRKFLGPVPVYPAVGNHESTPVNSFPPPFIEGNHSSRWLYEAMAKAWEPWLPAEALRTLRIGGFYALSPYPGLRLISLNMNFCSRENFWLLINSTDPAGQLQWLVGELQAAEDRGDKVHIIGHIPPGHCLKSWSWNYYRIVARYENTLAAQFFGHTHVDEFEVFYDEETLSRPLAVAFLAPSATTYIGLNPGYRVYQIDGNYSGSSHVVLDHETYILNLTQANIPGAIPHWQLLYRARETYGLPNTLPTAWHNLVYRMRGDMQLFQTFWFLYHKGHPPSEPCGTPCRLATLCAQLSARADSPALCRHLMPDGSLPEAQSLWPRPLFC

[5] = biological target: T3, Lysosomal acid glucosylceramidase (Homo sapiens) (UniProt P04062); test: Inhibition of human glucocerebrosidase using 4-methylumbelliferyl beta-D-glucoside as substrate at 100 uM preincubated prior substrate addition measured after 45 mins by spectrophotometry
T3 sequence (whole entry): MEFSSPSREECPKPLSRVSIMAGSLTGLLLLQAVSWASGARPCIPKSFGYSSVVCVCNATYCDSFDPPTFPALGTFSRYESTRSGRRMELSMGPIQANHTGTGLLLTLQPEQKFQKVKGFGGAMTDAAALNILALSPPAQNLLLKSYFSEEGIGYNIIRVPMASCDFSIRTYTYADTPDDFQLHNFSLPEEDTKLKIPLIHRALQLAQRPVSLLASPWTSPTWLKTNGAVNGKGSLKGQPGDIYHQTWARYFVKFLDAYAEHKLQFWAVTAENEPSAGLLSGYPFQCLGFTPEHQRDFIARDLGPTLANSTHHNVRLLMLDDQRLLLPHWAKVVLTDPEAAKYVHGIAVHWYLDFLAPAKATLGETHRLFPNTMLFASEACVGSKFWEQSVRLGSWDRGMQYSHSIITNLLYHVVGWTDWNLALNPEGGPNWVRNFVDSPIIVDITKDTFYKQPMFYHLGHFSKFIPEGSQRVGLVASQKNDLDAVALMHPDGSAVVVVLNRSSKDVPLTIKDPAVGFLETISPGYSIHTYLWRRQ

[6] = system: A549; test: Inhibition of SM synthase in human A549 cells using CerC6NBD as substrate preincubated for 24 hrs prior substrate addition measured after 3 hrs by HPLC-FD analysis; format: cell-based
[7] = biological target: T4, Ceramide glucosyltransferase (Homo sapiens) (UniProt Q16739); test: Inhibition of GlcCer synthase in human A549 cells using CerC6NBD as substrate preincubated for 24 hrs prior substrate addition measured after 3 hrs by HPLC-FD analysis; format: cell-based
T4 sequence (whole entry): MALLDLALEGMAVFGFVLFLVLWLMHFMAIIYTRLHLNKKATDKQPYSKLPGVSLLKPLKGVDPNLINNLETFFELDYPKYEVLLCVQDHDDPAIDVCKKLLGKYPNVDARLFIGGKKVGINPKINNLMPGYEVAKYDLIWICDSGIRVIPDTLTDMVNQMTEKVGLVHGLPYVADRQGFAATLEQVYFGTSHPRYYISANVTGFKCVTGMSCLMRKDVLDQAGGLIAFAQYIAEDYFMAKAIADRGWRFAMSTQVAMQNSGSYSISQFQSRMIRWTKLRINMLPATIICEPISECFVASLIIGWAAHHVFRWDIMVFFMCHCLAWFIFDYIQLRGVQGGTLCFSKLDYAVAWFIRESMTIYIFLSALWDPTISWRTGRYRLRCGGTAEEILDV

[8] = system: A549; test: Cytotoxicity against human A549 cells after 24 hrs by MTT assay; format: functional; conditions: A549, 24 h, read-out: LD50 (the source's name)
[9] = system: HCT-116; test: Cytotoxicity against human HCT116 cells after 24 hrs by MTT assay; format: functional; conditions: HCT-116, 24 h, read-out: LD50 (the source's name)
In short: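 Cells seeded at 10⁵ cells/mL; after 24 h medium replaced with fresh medium with or without test compounds across a concentration range. Viable cells counted by MTT after 24 h of treatment. LD₅₀ (µM) obtained by regression analysis of dose–response curves from two experiments with triplicates. HCT116 kept in low-glucose DMEM with 10% FBS at 37 °C, 5% CO2; cells used at about 80% confluence.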

CCCCCCCCCCCCCS/C=C/[C@H](CO)NC(=O)c1ccc(C(C)(C)C)cc1
IC50 [1]: 315 µM | IC50 [2]: 315 µM | inhibition [3]: inactive | inhibition [4]: inactive | inhibition [5]: inactive | inhibition [6]: inactive | inhibition [7]: inactive | CC50 [8]: 76 µM | CC50 [9]: 81 µM

CCCCCCCCCCCCCS/C=C/[C@H](CO)NC(=O)CCCCCCC
IC50 [1]: 77 µM | IC50 [2]: 77 µM | inhibition [3]: inactive | inhibition [4]: inactive | inhibition [5]: inactive | inhibition [6]: inactive | inhibition [7]: inactive | CC50 [8]: 19 µM | CC50 [9]: 28 µM

CCCCCCCCCCCCCS/C=C/[C@H](CO)NC(=O)C(C)(C)C
IC50 [1]: 51 µM | IC50 [2]: 51 µM | inhibition [3]: inactive | inhibition [4]: inactive | inhibition [5]: inactive | inhibition [6]: inactive | inhibition [7]: inactive | CC50 [8]: 24 µM | CC50 [9]: 30 µM
